# Compound activity from PubChem BioAssay.
# An excerpt weighted towards active compounds, which were near 3.4% of everything screened.
# GPR7 antagonist = antagonists of human GPR7 (neuropeptides B/W receptor 1); 290,000 compounds, 1.1% hits; P48145; GPR7-expressing cells, fluorescence antagonist assay; inhibition, % at 4.4 µM; in the data active = inhibition above about 16%, passing the limit was not always enough;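 note: cells stimulated with the agonist NPW; 0% = agonist with vehicle and 100% = vehicle without agonist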
# Target sequence (P48145 whole entry, looked up): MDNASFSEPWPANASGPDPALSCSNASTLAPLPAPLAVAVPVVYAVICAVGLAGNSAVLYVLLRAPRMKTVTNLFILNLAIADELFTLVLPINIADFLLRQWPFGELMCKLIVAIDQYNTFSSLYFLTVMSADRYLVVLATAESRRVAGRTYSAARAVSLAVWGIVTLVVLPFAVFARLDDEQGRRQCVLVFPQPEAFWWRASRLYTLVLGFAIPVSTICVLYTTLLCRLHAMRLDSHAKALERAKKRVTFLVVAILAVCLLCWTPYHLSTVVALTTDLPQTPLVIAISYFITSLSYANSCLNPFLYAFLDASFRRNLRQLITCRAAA
# zfTRPN1 agonist = agonists of zebrafish TRPN1 channel; HEK293 zebrafish TRPN1-YFP, Fluo-8 calcium fluorescence; 100% = response to 87 µM carbachol; activation, % at 3 µM; 220,000 compounds, 0.18% hits; AID 1424;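 active = activation above its plate's cutoff, the mean activation of test wells on that plate plus 3 SD, cut at about 19% in these data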;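 note: 0% = DMSO alone and 100% = 87 µM carbachol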
#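 Material – zebrafish TRPN1-YFP in HEK293 cells · Doses – 3 µM single point · Schedule – dye 1 h 37 °C plus 30 min RT · Signal – Fluo-8 calcium fluorescence, excitation 470-495 nm, emission 515-575 nm · Read-out – % activation versus carbachol response · Control set – carbachol high, DMSO low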
# TAAR1 agonist = human TAAR1 agonism | CHO RD-HGA16 TAAR1, Fluo-8 calcium fluorescence; vehicle wells 0%, saturating PEA agonist 100% | Q96RJ0 | 360,000 compounds, 0.99% hits | activation, % at 3 µM;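 active = activation above the mean activation of all test compounds in the run plus 3 SD, cut at about 38% in these data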
# Target sequence (Q96RJ0 whole entry, looked up): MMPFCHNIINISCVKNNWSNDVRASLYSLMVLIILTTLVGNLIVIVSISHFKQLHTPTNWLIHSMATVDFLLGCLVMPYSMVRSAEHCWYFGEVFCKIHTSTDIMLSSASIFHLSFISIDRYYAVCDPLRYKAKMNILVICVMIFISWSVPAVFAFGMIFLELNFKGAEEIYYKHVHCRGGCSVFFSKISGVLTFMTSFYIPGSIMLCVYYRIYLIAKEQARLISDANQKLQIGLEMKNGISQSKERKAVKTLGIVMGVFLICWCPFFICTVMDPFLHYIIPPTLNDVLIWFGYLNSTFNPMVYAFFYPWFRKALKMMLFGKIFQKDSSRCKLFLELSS
#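 Assay system: CHO-derived RD-HGA16 cells with stable Gα16 and human TAAR1; timing: 17-24 h seeding, 75 min 37 °C dye, 30 min RT; read-out: % activation from peak over basal fluorescence ratio, DMSO-to-PEA scaled; measured by: kinetic Fluo-8 calcium fluorescence; benchmarks: low control DMSO, high control PEA (EC100); doses: 3 µM single concentration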
# LANA-H2A inh = blocks KSHV LANA binding to histone H2A/H2B | cell-free LANA-H2A/H2B peptide, fluorescence polarization | inhibition, % (test concentration not listed) | 320,000 compounds, 0.6% hits; in the data active = inhibition mostly above about 10%, no sharp cut-off; inactive = mostly below about 6.7%
# TAAR1 antag = antagonists of human TAAR1; Q96RJ0; CHO RD-HGA16 TAAR1, Fluo-8 calcium fluorescence, antagonist; inhibition, % at 3 µM; 360,000 compounds, 1.5% hits;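 active = inhibition above a per-plate cutoff, the mean inhibition of test compounds on that plate plus 3 SD, cut at about 49% in these data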;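 note: 0% = DMSO plus EC80 beta-PEA response and 100% = DMSO alone without agonist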
#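 Material: CHO RD-HGA16 cells bearing hTAAR1; compound dosing: one-point dosing, 3 µM nominal final; schedule: dye loading 75 min at 37 °C, then 30 min room temperature; measured by: calcium fluorescence with Fluo-8; control set: vehicle and agonist controls; replication: n of 1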
# TRPML3 ag = human mucolipin-3 channel agonism; activation, % at 3 µM; 220,000 compounds, 0.29% hits; HEK293 TRPML3-YFP, Fluo-8 calcium fluorescence; 100% = the carbachol control signal; AID 1448;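 active = activation above its plate's cutoff, the mean activation of the plate's test wells plus 3 SD, cut at about 12% in these data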;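 note: 0% = DMSO only wells and 100% = carbachol wells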
#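 Material: HEK293 cells stably carrying human TRPML3-YFP; compound dosing: single dose, 3 µM final nominal compound, 0.3% DMSO final; incubation: 1-h 37 °C dye load, 5-s basal, 120-s post-compound reads; technique: Fluo-8 intracellular calcium fluorescence, excitation 470-495 nm, emission 515-575 nm; read-out basis: percent activation from peak-to-basal fluorescence ratio, scaled between DMSO and carbachol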
# * marks the source's active call; other numbers are inactive results; x = not tested or not shown; + = active, no number.
SMILES,GPR7 antagonist,zfTRPN1 agonist,TAAR1 agonist,LANA-H2A inh,TAAR1 antag,TRPML3 ag
CC(=O)N(C)c1ccc(NCc2cc(=O)oc3cc(C)c(O)cc23)cc1,27,x,1,-2,0,x
COCCn1c(N)c(C(=O)NCC2CCCO2)c2nc3ccccc3nc21 (stereo not given),3,2,15,3,49*,1
C[C@H](NC(=O)C[C@@H]1C[C@@H]2c3cc(NC(=O)C4CCC4)ccc3O[C@@H]2[C@@H](CO)O1)c1ccccc1,x,x,3,x,4,x
CC(=O)Nc1ccc(NC(=O)CSc2nnc(-c3ccco3)o2)cc1,-9,1,2,20*,-7,1
CN(C)C(CNC(=O)CCOc1ccccc1)c1ccco1 (stereo not given),-9,-1,1,1,25,0
CC[C@@]1(O)C(=O)OCc2c1cc1n(c2=O)Cc2cc3c(CN(C)C)c(O)ccc3nc2-1,x,x,9,68*,-6,x
COC(=O)C1=C(C)N(Cc2cccc(C(F)(F)F)c2)C(=NCc2cc(OC)c(OC)c(OC)c2)NC1c1cccc(F)c1 (stereo not given),x,x,31,x,29,x
O=C(Nc1ccccc1C(=O)NCCCN1CCOCC1)c1cccc([N+](=O)[O-])c1,-6,x,2,1,-18,x
Cc1c(Cl)cccc1NC(=O)CSc1ncnc2c1cnn2CCc1ccccc1,-5,-1,3,-2,-31,3
CCCN1C(=O)C(=O)c2cc(C)ccc21,x,x,0,-2,4,x
Nc1nonc1-n1nnc(C(=O)N/N=C/c2cc(Br)cs2)c1-c1ccccc1,-15,x,41*,-10,1,x
O=C1c2ccccc2C(=O)N1CCC#Cc1ccc2cc(CCO)oc(=O)c2c1,x,x,20,2,72*,x
O=C(NCc1cccnc1)/C(=C\c1ccc(-c2ccc(Br)cc2)o1)S(=O)(=O)c1ccccc1,23*,-1,10,0,12,0
Cc1cc(C(=O)CSc2nnnn2-c2ccccc2)c(C)n1CC1CCCO1 (stereo not given),1,1,4,-4,3,0
COc1cccc(C2=NOC(C(=O)NCc3ccccn3)C2)c1 (stereo not given),-3,0,45*,-2,-22,0
COc1cccc(CNC(=O)[C@H]2CCCN2C(=O)[C@H]2CCCN2C(=O)c2cccs2)c1,x,x,0,x,-11,x
O=C(NNC(=O)c1cc2cc(Br)ccc2oc1=O)c1ccc(O)cc1,-10,0,38*,1,-17,1
CSc1ccc(Cl)c(C(=O)NCCOc2cc(C(C)C)ccc2C)c1,-2,-1,5,-6,49*,-1
O=C(NCC1COc2ccccc2O1)c1cccc(S(=O)(=O)N2CCOCC2)c1 (stereo not given),x,x,14,26*,8,x
COc1cccc(NC(=O)COc2cccc(-n3cnnn3)c2)c1,10,0,5,3,18,0
COc1cccc(/C=C/C(=O)OCC(=O)c2c[nH]c3ccccc23)c1OC,4,1,11,-2,54*,1
Cc1ccc(-n2c(C)cc(C(=O)COc3c(CO)cc(F)cc3CO)c2C)cc1C,-4,4,9,1,56*,1
Cc1cc2oc(=O)cc(-c3cc4ccccc4o3)c2cc1O,3,x,3,-1,38,x
Cn1cc([N+](=O)[O-])c(C(=O)Nc2nc(-c3ccc(Cl)cc3)cs2)n1,8,2,40*,0,67*,1
CCC(C)Sc1cc(-c2nc3ccc(C)cn3c2NCc2ccccc2)ccc1OC (stereo not given),x,x,4,1,72*,x
SMILES,GPR7 antagonist,zfTRPN1 agonist,TAAR1 agonist,LANA-H2A inh,TAAR1 antag,TRPML3 ag
COC(=O)c1ccc(N2C(=O)CC(N3CCN(c4ccccc4)CC3)C2=O)cc1 (stereo not given),19*,1,1,0,-17,0
CCN1C/C(=C/c2cccs2)c2nc3ccccc3c(C(=O)O)c2C1,-19,0,0,11*,-11,0
COc1cc(OC)cc(C(=O)NC(=S)Nc2ccc(NC(=O)c3ccco3)cc2)c1,-6,0,1,5,-8,1
COc1ccc(CCNC(=O)c2cc(C3CC3)nc3c2cnn3C(C)C)cc1OC,x,x,7,2,9,x
CCCCC(C(=O)OCC)C(N)Cc1ccc(F)cc1 (stereo not given),15,0,2,20*,-6,1
O=C1c2c(O)ccc(O)c2C(=O)c2c(NCCNCCO)ccc(NCCNCCO)c21,x,x,4,77*,3,x
Cc1cccc(OCCCC(=O)Nc2ccc(N3CCCCC3)cc2)c1,-8,0,73*,-1,64*,1
CC1CN(C(=O)c2ccccc2C(=O)c2ncc[nH]2)CC(C)O1 (stereo not given),-6,0,40*,1,-25,0
Cc1cc(C)n(CC(O)Cn2c3ccccc3c3ccccc32)c(=O)n1 (stereo not given),0,-1,6,-1,-26,0
Cc1sc2ncnc(N3CCC(C(=O)NNC(=O)COc4ccccc4Cl)CC3)c2c1C,x,x,11,0,43,x
COc1cccc(C=C2SC(=S)N(Cc3ccco3)C2=O)c1OC,x,x,3,x,-6,x
Cc1cc(O)c(C(C)C)cc1N=Cc1ccc(N(C)C)cc1,x,x,0,x,-9,x
Cc1onc(-c2ccccc2)c1C(=O)NNC(=O)c1ccccc1,x,x,1,x,6,x
O=C(c1ccc(CN2CCc3ccccc3C2)cc1)N1CCN(c2ccccc2)CC1,-8,2,1,-1,-11,1
COc1ccc(-c2ccc3c(n2)CCCN3Cc2ccccc2C(F)(F)F)cc1,x,x,-1,x,-26,x
COc1ccccc1N1CCN(C(=O)c2cc3ccccc3[nH]2)CC1,8,x,8,-5,53*,x
CS(=O)(=O)N1CCN(c2ccccc2NC(=S)NC(=O)c2cccs2)CC1,-10,0,15,-4,47,0
C#CCNC(=O)C[C@H]1C[C@@]2(C(=O)OC)C(=C[C@H](C(C)(C)C)O[C@@H]2C)N(CCC2=CCCCC2)C1=O,x,x,-2,x,-23,x
Cc1ccc(C(=O)NCC(c2ccco2)N2CCc3ccccc3C2)cc1 (stereo not given),x,x,40*,0,-11,x
